Compound activity: PubChem, The Scripps Research Institute Molecular Screening Center
ADAM10 inh: ADAM10 inhibition, QFRET primary screen; O14672; recombinant ADAM10, EDANS/DABCYL FRET peptide cleavage, 3 h; inhibition, % at 7 µM; hit rate 0.62% among 370,000; AID 720582;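 active = inhibition above a per-campaign cutoff equal to the mean of compounds falling between control-based bounds plus 3 SD, cut at about 20% in these data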;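 note: 0% = DMSO wells while the 100% control is not disclosed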
Tn7 DDE FP: disrupts Tn7 cyclic peptide binding to fibrin D-Dimer-E complex | P02675 | FP displacement of FITC-Tn7 peptide from fibrin DD(E); 0% = median of compound wells per plate | inhibition, % at 8.3 µM | hit rate 0.13% among 370,000;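 active = inhibition above the mean of compounds falling within the control limits plus 3 SD of them, cut at about 14% in these data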;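 note: 0% = plate median of compound wells and 100% = 10 µM Aha-Tn7 peptide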
Target sequence (P02675 whole entry, looked up): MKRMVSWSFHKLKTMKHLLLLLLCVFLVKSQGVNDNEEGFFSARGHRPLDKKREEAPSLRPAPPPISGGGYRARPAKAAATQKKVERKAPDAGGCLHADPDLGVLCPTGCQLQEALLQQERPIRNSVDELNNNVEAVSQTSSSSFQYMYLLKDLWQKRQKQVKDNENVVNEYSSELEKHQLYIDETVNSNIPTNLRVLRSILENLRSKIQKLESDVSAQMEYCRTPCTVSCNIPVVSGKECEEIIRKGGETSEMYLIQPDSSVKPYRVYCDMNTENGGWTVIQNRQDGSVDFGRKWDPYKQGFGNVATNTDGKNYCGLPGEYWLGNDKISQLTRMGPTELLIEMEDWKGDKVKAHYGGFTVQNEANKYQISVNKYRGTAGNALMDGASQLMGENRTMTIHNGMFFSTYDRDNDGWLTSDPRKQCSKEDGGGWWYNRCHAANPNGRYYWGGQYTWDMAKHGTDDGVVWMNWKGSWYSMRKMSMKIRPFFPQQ
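Assay system: human fibrin DD(E) protein / Input: 2 µM fibrin DD(E) / Benchmarks: high control of 10 µM Aha-Tn7 peptide / Measured by: fluorescence polarization of the labelled Tn7 tracer / Medium: Tris buffer with calcium and detergent, pH 7.8 / Timing: 10 min compound pre-incubation, 3 h probe incubation at room temperature / Repeats: one replicate per compound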
DDE Tn6 FP inh: inhibitors of Tn6 peptide binding to human fibrin DD(E); P02675; Fibrin DD(E) TRITC-Tn6 fluorescence polarization displacement; inhibition, % at 8.3 µM; hit rate 0.21% among 370,000; AID 720509;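 active = inhibition above a per-campaign cutoff: mean of compounds within control limits plus 3 SD, cut at about 15% in these data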;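 note: 0% = median of all compound wells on the plate and 100% = blocking peptide control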
PLCb3 inh: inhibitors of human phospholipase C beta3. Q01970. Purified PLC-beta3, fluorogenic substrate, fluorescence. inhibition, % at 12.2 µM. hit rate 0.18% among 370,000. AID 720704; in the data active = inhibition above about 11%;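 note: 0% = median of compound wells on plate and 100% = full blocker control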
PLCg1 inh: PLC-gamma1 (human) inhibition, primary screen; purified PLC-gamma1, fluorogenic substrate, fluorescence; inhibition, % at 12.2 µM; hit rate 0.84% among 370,000; AID 720700; in the data active = inhibition above about 9.5%
ADAM17 inh: inhibits human ADAM17; inhibition, % at 6.95 µM; hit rate 0.83% among 370,000; AID 720648; P78536; recombinant ADAM17, EDANS/DABCYL FRET peptide cleavage;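 active = inhibition above the mean of compounds lying between control limits plus 3 SD, set per campaign, cut at about 8.5% in these data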;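 note: 0% = DMSO-only wells as the low control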
ADAM10 counter: inhibits human ADAM10 in ADAM17 exosite counter-screen; shares compounds with ADAM17 inh; recombinant ADAM10, EDANS/DABCYL FRET peptide cleavage, 3 h; inhibition, % at 6.95 µM; hit rate 47% among 2,900;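 active = mean inhibition over the triplicate runs exceeds the activity threshold set in the earlier primary screen, cut at about 20% in these data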;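 note: 0% = DMSO wells and 100% = marimastat wells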
ADAM17 confirm: human ADAM17 inhibition, confirmation. inhibition, % at 6.95 µM. shares compounds with ADAM17 inh. recombinant ADAM17, EDANS/DABCYL QFRET peptide cleavage. hit rate 65% among 2,900;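 active = mean inhibition across replicates above the hit cutoff set in the primary screen, cut at about 8.5% in these data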;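 note: 0% = DMSO wells and 100% = marimastat wells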
* hit, by the source's call; . = no result given. Shown are actives, neighbours in structure and some others; about 2.3% of the full set was active somewhere.

SMILES	ADAM10 inh	Tn7 DDE FP	DDE Tn6 FP inh	PLCb3 inh	PLCg1 inh	ADAM17 inh	ADAM10 counter	ADAM17 confirm
CC1=C(C(N)=O)S(=O)(=O)c2ccccc21	-13	-5	-2	-17	-7	-3	.	.
Cc1ccc(S(=O)(=O)Nc2cccc3c2O[C@H](CN(C)Cc2ccc(-c4ccccc4)cc2)[C@@H](C)CN([C@H](C)CO)C3=O)cc1	24*	4	2	2	1	13*	44*	24*
O=C(Nc1nc(-c2ccc(-c3ccccc3)cc2)cs1)C1CCCO1 (centres undefined)	-12	1	1	-18	-10	-8	.	.
COc1ccc(CNC(=O)C2CCN(C(=O)[C@@H](CC(C)C)NC(=O)OC(C)(C)C)CC2)cc1	2	-2	-7	6	1	8.6*	-7	-3
COc1cccc(N2CCN(C(=O)COc3cc(=O)n(C)c4ccccc34)CC2)c1	-8	-2	4	-2	1	0	.	.
CCOC(=O)C1=CC[C@@H](c2ccccc2)N(S(=O)(=O)c2ccc(C)cc2)[C@H]1/C=C/c1ccccc1	2	-5	-8	-1	-1	0	.	.
CCOc1ccc(N(CC(=O)Nc2cccc(C)c2)S(C)(=O)=O)cc1	9	-2	-9	3	8	9.0*	0	2
CCOC(=O)CCCCCC(=O)Nc1ccc2c(c1)C(=O)N([C@@H](C)CO)C[C@H](C)[C@H](CN(C)C(=O)Nc1ccc(C(F)(F)F)cc1)OCCCC[C@H](C)O2	5	-8	1	0	0	-1	.	.
C[C@@H]1CN([C@H](C)CO)C(=O)c2c(c3ccccc3n2C)-c2ccccc2CO[C@H]1CN(C)Cc1ccc(-c2ccccc2)cc1	8	0	-3	1	4	8.9*	17	8
CCOc1ccc(C(=O)/C=C/c2ccccc2C(F)(F)F)cc1	10	1	-8	9	6	6	.	.
COc1ccc(C2c3ccc4ccccc4c3Oc3ncn(CCN4CCOCC4)c(=N)c32)cc1OC (centres undefined)	11	-6	6	1	5	8.6*	12	9.2*
CCOC(=O)C1=C(C(=O)OCC)C2N(Cc3ccc(C#N)cc3)c3ccccc3[C@@]23C[C@@H](C(=O)OC)N(S(=O)(=O)c2ccc(OC)cc2)C3=N1 (some centres undefined)	16	-5	-7	5	3	12*	19	12*
Cc1ccc(C)c(NC(=O)CSc2nnc(-c3cc(C)[nH]n3)n2N)c1	-4	-1	4	-1	7	11*	-3	-2
Cc1ccnc(SCc2ccc(C(=O)O)cc2)n1	-6	4	-3	-6	2	-2	.	.
Clc1ccc([C@H]2OC[C@@]3(CNC4CCCCC4)CS[C@H](c4ccc(Cl)cc4)N23)cc1	10	-4	-3	2	1	2	.	.
CC(C)(C)OC(=O)NC(=NCCCc1cn(CC(=O)N2CCN(C(=O)OC(C)(C)C)CC2)nn1)NC(=O)OC(C)(C)C	-1	-7	1	3	0	-5	.	.
COc1ccc([N+](=O)[O-])cc1NC(=O)CSc1ccc2ccccc2c1	10	-7	5	5	6	9.6*	21*	8
CC1=CC(C)(C)N2C(=O)C3(SCC(=O)N3c3ccc(F)cc3)c3cc(C)cc1c32 (centres undefined)	7	-6	1	-1	8	9.5*	21*	12*
Cc1nn(C)c(Cl)c1NC(=O)OCc1ccc(Cl)cc1Cl	6	6	2	-1	7	-1	.	.
Cc1cccc(C)c1-n1nnnc1C(c1ccccc1)N1CCN(C/C=C/c2ccccc2)CC1 (centres undefined)	14	-6	-7	4	5	9.4*	10	10*
COc1cccc(C(=O)N2CCC(Oc3cccnc3)CC2)c1	-3	6	-1	2	1	-3	.	.
COC(=O)[C@]12C[C@H](CC(=O)NCc3ccccc3)C(=O)N(Cc3cccc4ccccc34)C1=C[C@H](C1CCCC1)O[C@@H]2C	17	-7	-3	2	7	10*	25*	17*
Cc1ccc(Sc2ccc(/C=C3/C(=O)NN(c4ccccc4)C3=O)o2)cc1	20	1	1	-9	1	8.8*	15	7
CC[C@@H](CCCCCC#N)CCC(=O)N(c1ccccc1)c1ccccc1	10	10	-1	2	3	4	.	.
